Data: ChEMBL document CHEMBL1140069, “In vitro antifungal activity of polyfunctionalized 2-(hetero)arylquinolines prepared through imino Diels-Alder reactions” (2008)
Values after ≈ are worked out from the molar mass of the structure shown.

Experiments:
Assay type in all cases: functional
Aspergillus flavus = test: Antifungal activity against Aspergillus flavus ATCC 9170 after 48 hrs by broth microdilution technique; details: ATCC 9170, 48 h
Summary of the method: (§1)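 CLSI broth microdilution: M-27 A2 for yeasts and M-38 A for filamentous fungi. Medium is RPMI-1640 buffered to pH 7.0 with MOPS. Compound is diluted twofold from 250 to 0.98, final DMSO ≤2%. Inoculum is 1–5 × 10³ CFU/mL. Plates are incubated at 35 °C in a moist, dark chamber and read visually at 48 h. MIC100 is the lowest concentration giving total growth inhibition versus drug-free control.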

Aspergillus niger = test: Antifungal activity against Aspergillus niger ATCC 9029 after 48 hrs by broth microdilution technique; details: ATCC 9029, 48 h; summary of the method: as §1
Nannizzia gypsea = test: Antifungal activity against Microsporum gypseum C115 after 48 hrs by broth microdilution technique; summary of the method: as §1
Trichophyton rubrum [1] = test: Antifungal activity against Trichophyton rubrum C110 after 48 hrs by broth microdilution technique; summary of the method: as §1
[2] = test system: Trichophyton mentagrophytes; test: Antifungal activity against Trichophyton mentagrophytes ATCC 9972 after 48 hrs by broth microdilution technique; details: ATCC 9972, 48 h; summary of the method: as §1
Trichophyton rubrum [3] = test: Antifungal activity against Trichophyton rubrum C133 isolate; details: read-out: MIC100
Trichophyton rubrum [4] = test: Antifungal activity against Trichophyton rubrum C135 isolate; details: read-out: MIC100
Trichophyton rubrum [5] = test: Antifungal activity against Trichophyton rubrum C136 isolate; details: read-out: MIC100
Trichophyton rubrum [6] = test: Antifungal activity against Trichophyton rubrum C137 isolate; details: read-out: MIC100
[7] = test system: Trichophyton mentagrophytes; test: Antifungal activity against Trichophyton mentagrophytes C131 isolate; details: read-out: MIC100
[8] = test system: Trichophyton mentagrophytes; test: Antifungal activity against Trichophyton mentagrophytes C132 isolate; details: read-out: MIC100
[9] = test system: Trichophyton mentagrophytes; test: Antifungal activity against Trichophyton mentagrophytes C364 isolate; details: read-out: MIC100
[10] = test system: Trichophyton mentagrophytes; test: Antifungal activity against Trichophyton mentagrophytes C539 isolate; details: read-out: MIC100
[11] = test system: Trichophyton mentagrophytes; test: Antifungal activity against Trichophyton mentagrophytes C943 isolate; details: read-out: MIC100
Candida albicans = test: Antifungal activity against Candida albicans ATCC 10231 after 48 hrs by broth microdilution technique; details: ATCC 10231, 48 h; summary of the method: as §1
Saccharomyces cerevisiae = test: Antifungal activity against Saccharomyces cerevisiae ATCC 9763 after 48 hrs by broth microdilution technique; details: ATCC 9763, 48 h; summary of the method: as §1
Cryptococcus neoformans = test: Antifungal activity against Cryptococcus neoformans ATCC 32264 after 48 hrs by broth microdilution technique; details: ATCC 32264, 48 h; summary of the method: as §1
Aspergillus fumigatus = test: Antifungal activity against Aspergillus fumigatus ATTC 26934 after 48 hrs by broth microdilution technique; summary of the method: as §1

In the case of `Cc1cc(-c2ccncc2)nc2c(C(C)C)cccc12`, the MIC (Aspergillus flavus) is reported as over 250 µg/mL, the MIC (Aspergillus niger) is reported as over 250 µg/mL and the MIC (Nannizzia gypsea) is reported as 12.5 µg/mL (≈ 47.6 µM). The MIC (Trichophyton rubrum [1]; read-out: MIC) was 12.5 µg/mL (≈ 47.6 µM), the MIC (Trichophyton rubrum [1]; read-out: MIC100) was 7.8 µg/mL (≈ 29.7 µM) and the MIC [2] was 12.5 µg/mL (≈ 47.6 µM). It also gave an MIC (Trichophyton rubrum [3]) of 15.6 µg/mL (≈ 59.5 µM), an MIC (Trichophyton rubrum [4]) of 7.8 µg/mL (≈ 29.7 µM) and an MIC (Trichophyton rubrum [5]) of 7.8 µg/mL (≈ 29.7 µM). For the same molecule, the MIC (Trichophyton rubrum [6]) was 7.8 µg/mL (≈ 29.7 µM), the MIC [7] was 15.6 µg/mL (≈ 59.5 µM) and the MIC [8] was 7.8 µg/mL (≈ 29.7 µM). It also gave an MIC [9] of 7.8 µg/mL (≈ 29.7 µM), an MIC [10] of 7.8 µg/mL (≈ 29.7 µM) and an MIC [11] of 7.8 µg/mL (≈ 29.7 µM). It also gave an MIC (Candida albicans) of over 250 µg/mL, an MIC (Saccharomyces cerevisiae) of over 250 µg/mL and an MIC (Cryptococcus neoformans) of over 250 µg/mL. It also gave an MIC (Aspergillus fumigatus) of over 250 µg/mL.
With `Cc1cc(-c2ccncc2)nc2c(C)cccc12` the MIC (Aspergillus flavus) was over 250 µg/mL, the MIC (Aspergillus niger) was over 250 µg/mL and the MIC (Nannizzia gypsea) was 12.5 µg/mL (≈ 53.3 µM). It also gave an MIC (Trichophyton rubrum [1]; read-out: MIC) of 12.5 µg/mL (≈ 53.3 µM), an MIC (Trichophyton rubrum [1]; read-out: MIC100) of 7.8 µg/mL (≈ 33.3 µM) and an MIC [2] of 12.5 µg/mL (≈ 53.3 µM). The MIC (Trichophyton rubrum [3]) was 15.6 µg/mL (≈ 66.6 µM), the MIC (Trichophyton rubrum [4]) was 7.8 µg/mL (≈ 33.3 µM) and the MIC (Trichophyton rubrum [5]) was 7.8 µg/mL (≈ 33.3 µM). For the same molecule, the MIC (Trichophyton rubrum [6]) was 7.8 µg/mL (≈ 33.3 µM), the MIC [7] was 31.2 µg/mL (≈ 133 µM) and the MIC [8] was 7.8 µg/mL (≈ 33.3 µM). It also gave an MIC [9] of 7.8 µg/mL (≈ 33.3 µM), an MIC [10] of 7.8 µg/mL (≈ 33.3 µM) and an MIC [11] of 7.8 µg/mL (≈ 33.3 µM). It also gave an MIC (Candida albicans) of over 250 µg/mL, an MIC (Saccharomyces cerevisiae) of over 250 µg/mL and an MIC (Cryptococcus neoformans) of over 250 µg/mL. It also gave an MIC (Aspergillus fumigatus) of over 250 µg/mL.
